Columns and labels:
Mus musculus [1] = test: Inhibition of ataxia in mice by intraperitoneal administration.; format: functional; details: ip
Procedure, shortened: (§1)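 Mice scored for inhibition of spontaneous locomotor activity and for ataxia (impaired motor coordination). Nine mice per dose; ED50 derived from at least three doses.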

Mus musculus [2] = test: Inhibition of locomotor activity (LMA) and motor coordination in mice by intraperitoneal administration.; format: functional; details: ip; procedure, shortened: as §1
D(2) dopamine receptor = D(2) dopamine receptor (Rattus norvegicus, UniProt P61169); test: In vitro binding affinity against Dopamine receptor D2 by displacement of [3H]haloperidol from rat striatal membranes.; format: cell membranes, Membrane
Rattus norvegicus [3] = test: Inhibition of self-stimulation in rats, activity expressed as ED50 mg/kg per orally.; format: functional; details: po
Procedure, shortened: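 Oral dosing in rats; suppression of high baseline self-stimulation measured; ED50 given in mg/kg.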

[4] = molecular target: alpha-2 adrenergic receptor (Rattus norvegicus); test: Affinity for displacement of [3H]clonidine labeled alpha-2 adrenergic receptor
Rattus norvegicus [5] = test: Effect on serum prolactin level, activity expressed as percent control at 23.7 and 27.0 mg/kg per orally.; format: functional
Procedure, shortened: (§2)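 Rats dosed orally and killed 1 h after administration; serum prolactin measured. Values are means from groups of five animals, expressed as % of vehicle control.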

[6] = molecular target: alpha-1 adrenergic receptor (Rattus norvegicus); test: Affinity for displacement of [3H]WB-4101 labeled alpha-1 adrenergic receptor
D(1A) dopamine receptor = D(1A) dopamine receptor (Rattus norvegicus, UniProt P18901); test: Affinity for displacement of [3H]SCH-23390 labeled Dopamine receptor D1
Procedure, shortened: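 [3H]SCH23390 binding (D1 label), run by a method from earlier work. IC50 obtained by non-linear regression over four or five concentrations. Reference standard SCH23390 included.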

Rattus norvegicus [7] = test: Inhibition of sidman avoidance in rats, activity expressed as ED50 mg/kg per orally.; format: functional; details: po
Procedure, shortened: (§3)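 Sidman avoidance in rats or squirrel monkeys with oral dosing; ED50 given in mg/kg.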

[8] = Extrapyramidal syndrome(EPS) signs in cebus monkeys, activity expressed as MED mg/kg per orally.; format: functional; details: po; read-out: MED
Procedure, shortened: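 Cebus monkeys previously sensitized to haloperidol, observed for dystonic signs after oral dosing. Minimal effective dose determined in at least three animals.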

[9] = Inhibition of sidman avoidance in squirrel monkeys, activity expressed as ED50 mg/kg per orally.; format: functional; details: po; procedure, shortened: as §3
Rattus norvegicus [10] = test: Effect on serum prolactin level, activity expressed as percent control at 27.0 mg/kg per orally.; format: functional; procedure, shortened: as §2
Rattus norvegicus [11] = test: Effect on serum prolactin level, activity expressed as percent control at 23.7 mg/kg per orally.; format: functional; details: in the assay text read “27.0 mg/kg” for “23.7 mg/kg”; procedure, shortened: as §2

Chain of D(2) dopamine receptor (P61169 whole entry): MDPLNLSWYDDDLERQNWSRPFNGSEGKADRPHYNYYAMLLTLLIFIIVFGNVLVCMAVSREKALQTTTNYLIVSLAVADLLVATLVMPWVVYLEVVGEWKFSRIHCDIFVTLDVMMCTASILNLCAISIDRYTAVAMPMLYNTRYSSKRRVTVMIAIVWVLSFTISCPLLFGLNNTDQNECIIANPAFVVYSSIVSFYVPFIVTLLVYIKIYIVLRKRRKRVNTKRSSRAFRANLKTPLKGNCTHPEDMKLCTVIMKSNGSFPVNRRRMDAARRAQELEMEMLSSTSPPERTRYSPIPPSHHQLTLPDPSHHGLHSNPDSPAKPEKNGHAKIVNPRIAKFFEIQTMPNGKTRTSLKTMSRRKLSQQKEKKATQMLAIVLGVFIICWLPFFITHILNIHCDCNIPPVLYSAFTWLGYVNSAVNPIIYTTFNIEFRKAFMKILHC
Chain of D(1A) dopamine receptor (P18901 whole entry): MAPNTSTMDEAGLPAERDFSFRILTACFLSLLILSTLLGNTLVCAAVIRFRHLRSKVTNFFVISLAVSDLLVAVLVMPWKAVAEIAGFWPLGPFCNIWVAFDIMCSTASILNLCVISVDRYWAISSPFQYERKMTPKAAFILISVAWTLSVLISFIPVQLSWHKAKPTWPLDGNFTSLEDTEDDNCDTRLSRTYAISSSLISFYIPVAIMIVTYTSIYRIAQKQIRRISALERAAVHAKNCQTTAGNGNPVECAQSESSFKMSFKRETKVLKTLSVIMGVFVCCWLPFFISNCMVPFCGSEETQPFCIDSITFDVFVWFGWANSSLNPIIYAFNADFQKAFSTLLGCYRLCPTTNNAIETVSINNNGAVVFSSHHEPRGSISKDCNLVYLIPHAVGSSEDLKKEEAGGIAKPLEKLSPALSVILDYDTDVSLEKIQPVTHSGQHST

For `Cc1[nH]n(C)c(=O)c1C(=N)c1ccco1`, the ED50 (Mus musculus [1]) was > 100 mg/kg and the ED50 (Mus musculus [2]) was 33.6 mg/kg.

For `CCCn1[nH]c(C)c(C(=N)c2cccc(Cl)c2)c1=O`, the ED50 (Mus musculus [1]) was > 30 mg/kg, the ED50 (Mus musculus [2]) was 21.5 mg/kg and the IC50 (D(2) dopamine receptor) was > 10 µM.

For `CCn1[nH]c(C)c(C(=N)c2ccccc2)c1=O`, the ED50 (Mus musculus [1]) was 21.5 mg/kg, the ED50 (Mus musculus [2]) was 11.8 mg/kg and the IC50 (D(2) dopamine receptor) was > 10 µM.

With `Cc1[nH]n(C)c(=O)c1C(=N)c1ccc(C(F)(F)F)cc1` the ED50 (Mus musculus [1]) was > 30 mg/kg, the ED50 (Mus musculus [2]) was 31.4 mg/kg and the IC50 (D(2) dopamine receptor) was > 10 µM.

In the case of `Cc1[nH]n(C)c(=O)c1C(=N)c1cccc([N+](=O)[O-])c1`, the ED50 (Mus musculus [1]) is reported as > 100 mg/kg and the ED50 (Mus musculus [2]) is reported as 38.8 mg/kg.

For `Cc1[nH]n(C)c(=O)c1C(=N)c1cccc(Cl)c1`, the ED50 (Mus musculus [1]) was > 100 mg/kg, the ED50 (Rattus norvegicus [3]) was 23.7 mg/kg and the IC50 [4] was > 10 µM. For the same compound, the Control (Rattus norvegicus [5]) was -25%, the IC50 [6] was > 10 µM and the ED50 (Mus musculus [2]) was 15.2 mg/kg. For the same compound, the IC50 (D(1A) dopamine receptor) was > 10 µM, the IC50 (D(2) dopamine receptor) was > 10 µM and the ED50 (Rattus norvegicus [7]) was 17 mg/kg. For the same compound, the minimal effective dose [8] was > 100 mg/kg and the ED50 [9] was 16.3 mg/kg.

In the case of `Cc1[nH]n(C)c(=O)c1C(=N)c1cccc(Br)c1`, the ED50 (Mus musculus [1]) is reported as > 30 mg/kg, the ED50 (Mus musculus [2]) is reported as 20.5 mg/kg and the IC50 (D(2) dopamine receptor) is reported as > 10 µM.

Compound `COc1ccccc1C(=N)c1c(C)[nH]n(C)c1=O` has an ED50 (Mus musculus [1]) of 87.9 mg/kg and an ED50 (Mus musculus [2]) of 46.6 mg/kg.

In the case of `CCCn1[nH]c(C)c(C(=N)c2ccccc2)c1=O`, the ED50 (Mus musculus [1]) is reported as 25.2 mg/kg and the ED50 (Mus musculus [2]) is reported as 11.6 mg/kg.

In the case of `CCCCn1[nH]c(C)c(C(=N)c2ccccc2)c1=O`, the ED50 (Mus musculus [1]) is reported as > 100 mg/kg and the ED50 (Mus musculus [2]) is reported as 48.7 mg/kg.

In the case of `Cn1[nH]cc(C(=N)c2cccc(Cl)c2)c1=O`, the ED50 (Mus musculus [1]) is reported as > 100 mg/kg and the ED50 (Mus musculus [2]) is reported as 47.8 mg/kg.

For `Cc1[nH]n(C)c(=O)c1/C(=N/C(=O)C(Cl)Cl)c1cccc(Cl)c1`, the ED50 (Mus musculus [1]) was > 100 mg/kg, the ED50 (Mus musculus [2]) was 35.5 mg/kg and the IC50 (D(2) dopamine receptor) was > 1 µM.

For `CC(=O)/N=C(\c1cccc(Cl)c1)c1c(C)[nH]n(C)c1=O`, the ED50 (Mus musculus [1]) was > 100 mg/kg, the ED50 (Mus musculus [2]) was 25.1 mg/kg and the IC50 (D(2) dopamine receptor) was > 1 µM.

Work on `CN1CCN(C2=Nc3cc(Cl)ccc3Nc3ccccc32)CC1` [CLOZAPINE] yielded an ED50 (Mus musculus [1]) of 10 mg/kg.

In the case of `Cc1[nH]n(C)c(=O)c1C(=N)c1ccc(N)cc1`, the ED50 (Mus musculus [1]) is reported as > 100 mg/kg and the ED50 (Mus musculus [2]) is reported as > 100 mg/kg.

In the case of `CCc1[nH]n(C)c(=O)c1C(=N)c1cccc(Cl)c1`, the ED50 (Mus musculus [1]) is reported as 47.6 mg/kg and the ED50 (Mus musculus [2]) is reported as 60.6 mg/kg.

In the case of `Cn1[nH]cc(C(=N)c2ccccc2)c1=O`, the ED50 (Mus musculus [1]) is reported as > 100 mg/kg and the ED50 (Mus musculus [2]) is reported as 49.1 mg/kg.

In the case of `Cc1[nH]n(C)c(=O)c1/C(=N/C(=O)C(F)(F)F)c1cccc(Cl)c1`, the ED50 (Mus musculus [1]) is reported as > 100 mg/kg, the ED50 (Mus musculus [2]) is reported as 17.9 mg/kg and the IC50 (D(2) dopamine receptor) is reported as > 10 µM.

With `Cc1[nH]n(C)c(=O)c1C(=N)c1cccs1` the ED50 (Mus musculus [1]) was > 90 mg/kg and the ED50 (Mus musculus [2]) was 40.5 mg/kg.

`C/N=C(/c1cccc(Cl)c1)c1c(C)[nH]n(C)c1=O` gave an ED50 (Mus musculus [1]) of 73.1 mg/kg and an ED50 (Mus musculus [2]) of 50.5 mg/kg.

For `Cc1[nH]n(C)c(=O)c1C(=N)c1ccc(Cl)c(Cl)c1`, the ED50 (Mus musculus [1]) was > 30 mg/kg and the ED50 (Mus musculus [2]) was 26.4 mg/kg.

With `COc1ccc(C(=N)c2c(C)[nH]n(C)c2=O)cc1` the ED50 (Mus musculus [1]) was > 100 mg/kg and the ED50 (Mus musculus [2]) was > 100 mg/kg.

With `Cc1[nH]n(C)c(=O)c1C(=N)c1ccc2ccccc2c1` the ED50 (Mus musculus [1]) was > 100 mg/kg and the ED50 (Mus musculus [2]) was 65.6 mg/kg.

For `Cc1[nH]n(C)c(=O)c1C(=N)c1ccc([N+](=O)[O-])cc1`, the ED50 (Mus musculus [1]) was > 90 mg/kg and the ED50 (Mus musculus [2]) was > 90 mg/kg.

With `Cc1[nH]n(C)c(=O)c1C(=N)c1ccc(F)cc1` the ED50 (Mus musculus [1]) was > 30 mg/kg, the ED50 (Mus musculus [2]) was 15 mg/kg and the IC50 (D(2) dopamine receptor) was > 10 µM.

With `Cc1[nH]n(C)c(=O)c1C(=N)c1ccccc1` the ED50 (Mus musculus [1]) was 30.2 mg/kg, the ED50 (Mus musculus [2]) was 13.9 mg/kg and the IC50 (D(2) dopamine receptor) was > 10 µM.

With `Cc1ccc(C(=N)c2c(C)[nH]n(C)c2=O)cc1` the ED50 (Mus musculus [1]) was > 100 mg/kg and the ED50 (Mus musculus [2]) was > 100 mg/kg.

In the case of `Cc1[nH]n(C)c(=O)c1C(=N)c1ccccc1Cl`, the ED50 (Mus musculus [1]) is reported as 50.8 mg/kg and the ED50 (Mus musculus [2]) is reported as 31.1 mg/kg.

With `CSc1ccc2c(c1)N(CCC1CCCCN1C)c1ccccc1S2` (stereo not given) [THIORIDAZINE] the Control (Rattus norvegicus [10]) was 918%, the ED50 (Mus musculus [1]) was > 100 mg/kg and the ED50 (Rattus norvegicus [3]) was 28.3 mg/kg. The Control (Rattus norvegicus [11]) was 918%, the ED50 (Mus musculus [2]) was 2.9 mg/kg and the ED50 (Rattus norvegicus [7]) was 14.4 mg/kg. It also gave a minimal effective dose [8] of 2.5 mg/kg and an ED50 [9] of 4 mg/kg.

With `Cc1[nH]n(C)c(=O)c1C(=N)c1cc(Cl)cc(Cl)c1` the ED50 (Mus musculus [1]) was > 100 mg/kg and the ED50 (Mus musculus [2]) was 34.9 mg/kg.

With `Cc1[nH]n(C)c(=O)c1C(=N)c1cccc(F)c1` the ED50 (Mus musculus [1]) was 63.6 mg/kg, the ED50 (Mus musculus [2]) was 35.6 mg/kg and the IC50 (D(2) dopamine receptor) was > 10 µM.

In the case of `CCn1[nH]c(C)c(C(=N)c2cccc(Cl)c2)c1=O`, the ED50 (Mus musculus [1]) is reported as 45.3 mg/kg, the ED50 (Mus musculus [2]) is reported as 16 mg/kg and the IC50 (D(2) dopamine receptor) is reported as > 10 µM.

Work on `Cc1cccc(C(=N)c2c(C)[nH]n(C)c2=O)c1` yielded an ED50 (Mus musculus [1]) of 79.3 mg/kg and an ED50 (Mus musculus [2]) of 33.1 mg/kg.

For `Cc1[nH]n(C)c(=O)c1C(=N)c1ccc(Cl)cc1`, the ED50 (Mus musculus [1]) was > 56 mg/kg and the ED50 (Mus musculus [2]) was 18.9 mg/kg.

With `Cc1[nH]n(C(C)C)c(=O)c1C(=N)c1cccc(Cl)c1` the ED50 (Mus musculus [1]) was > 30 mg/kg, the ED50 (Mus musculus [2]) was 25 mg/kg and the IC50 (D(2) dopamine receptor) was > 10 µM.

With `Cc1[nH]n(C)c(=O)c1C(=N)c1cccc(C(F)(F)F)c1` the ED50 (Mus musculus [1]) was > 30 mg/kg and the ED50 (Mus musculus [2]) was > 30 mg/kg.

Compound `CCCCn1[nH]c(C)c(C(=N)c2cccc(Cl)c2)c1=O` has an ED50 (Mus musculus [1]) of 62.5 mg/kg and an ED50 (Mus musculus [2]) of 88.3 mg/kg.
